This is an account of results in ChEMBL document CHEMBL1142551, “Acylamido analogs of endocannabinoids selectively inhibit cancer cell proliferation” (Bioorg Med Chem, 2008).

Calls of active or inactive are those of the source. The rule behind the calls is not given here.

One series deals with RAW264.7. The series is described as follows: Antiproliferative activity against mouse RAW264.7 cells at 10 uM after 48 hrs relative to control. Format: functional. In short, it runs like this:
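RAW264.7 cells grown in RPMI with 10% FBS and passaged by scraping. Seeded in 96-well plates, treated at 10 µM 24 h after seeding, four replicates. CellTiter-Glo ATP luminescence read 48 h after treatment; results given as percent of vehicle-treated control with SD.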

Series [1] is described as follows: Antiproliferative activity against human WI38 cells at 10 uM after 48 hrs relative to control. It is filed as cell-based. Particulars: wi-38, 48 h. In short, it runs like this:
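WI-38 embryonic lung fibroblasts grown in DMEM with 10% FBS and passaged with trypsin. Plated in 96-well format and exposed to a single 10 µM concentration, with DMSO vehicle. CellTiter-Glo luminescence read 48 h after treatment, four replicates. Values given as percent of control ± SD.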

A further series relates to HeLa. Put plainly: Antiproliferative activity against human HeLa cells at 10 uM after 48 hrs relative to control. Format: functional, cell-based. In short, it runs like this:
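HeLa cells grown in DMEM with 10% FBS, seeded in 96-well plates and treated 24 h after seeding. CellTiter-Glo assay run 48 h post-treatment, four replicates per concentration. Results given as mean ± SEM relative to DMSO vehicle.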

The test system of series [2] is RBL-2H3. Put plainly: Antiproliferative activity against rat RBL2H3 cells at 0.1 uM treated 1 hr before LPS-challenge assessed after 24 hrs relative to control. It is filed as functional. In short, it runs like this:
(§1)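 RBL-2H3 mast cells, 500 cells/well in 96-well plates, grown 24 h, medium changed and cells held 4 h. Agent added 1 h before LPS (10 ng/ml), then 24 h further incubation. Cell number by CellTiter-Glo luminescence, n = 3; values given as raw response and as percent of DMSO control.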

Series [3] has as its system RBL-2H3. The series is described as follows: Antiproliferative activity against rat RBL2H3 cells at 10 uM treated 1 hr before LPS-challenge assessed after 24 hrs relative to control. Format: functional. Summed up: as §1
The subject of series [4] is RBL-2H3. The series is described as follows: Antiproliferative activity against rat RBL2H3 cells at 1 uM treated 1 hr before LPS-challenge assessed after 24 hrs relative to control. Format: functional. In short, it runs like this:
as §1

The test system of series [5] is HTB126. Put plainly: (§2) Antiproliferative activity against human HTB126 cells at 10 uM after 48 hrs by luciferase assay relative to control. Format: functional. Summed up:
(§3)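 HTB-126 cells, with matched normal HTB-125 from the same donor, in DMEM with 10% FBS. Cells seeded in 96-well plates and treated 24 h after seeding across a dose range, four replicates per point. CellTiter-Glo ATP luminescence read 48 h after treatment; values given as percent of vehicle (DMSO) wells.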

Series [6] has as its system HTB126. The series is described as follows: Antiproliferative activity against human HTB126 cells at 0.1 to 1.0 uM after 48 hrs by luciferase assay relative to control. It is filed as functional, cell-based. In short, it runs like this:
(§4)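 Matched breast lines from the same donor: HTB-125 (normal) and HTB-126 (tumor), seeded in 96-well plates and treated 24 h after seeding, DMSO vehicle. CellTiter-Glo ATP luminescence read 48 h after treatment. Four replicates per point over a dose series; values expressed as percent of vehicle-treated wells.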

Series [7] deals with HTB126. The series is described as follows: Antiproliferative activity against human HTB126 cells assessed as […] at 10 uM after 48 hrs by luciferase assay. Format: functional, cell-based. Summed up:
(§5)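 HTB-126 human breast tumour cells, 2000 cells/well in 24-well plates, grown 24 h, then given vehicle or agent at 10 µM final (diluted from a DMSO stock), N = 6. Parallel plates assayed at successive times after treatment by CellTiter-Glo luciferase ATP luminescence, read 15 min after adding an equal volume of reagent; raw units reported.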

For series [8], the system named is HTB126. The series is described as follows: Antiproliferative activity against human HTB126 cells assessed as […] at 10 uM after 72 hrs by luciferase assay. It is filed as functional, cell-based. In short, it runs like this: as §5
In series [9] the test system is HTB126. The series is described as follows: Antiproliferative activity against human HTB126 cells assessed as fluorescence units at 10 uM after 48 hrs by luciferase assay in presence of rimonabant. Format: functional, cell-based. Summed up: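 HTB-126 tumor breast cells in 96-well plates. Rimonabant (10 µM) added 30 min before the test agent (10 µM). CellTiter-Glo luminescence read 48 h later, four replicates. Values reported as raw fluorescence units rather than percent, because there are two control treatments.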

Series [10] relates to HTB126. The series is described as follows: Antiproliferative activity against human HTB126 cells assessed as […] at 10 uM after 24 hrs by luciferase assay. It is filed as functional, cell-based. Summed up: as §5
The nature of series [11]: Antiproliferative activity against human HTB125 cells at 0.1 to 1.0 uM after 48 hrs by luciferase assay relative to control. It is filed as cell-based. As to conditions: htb125, 48 h. In short, it runs like this: as §4
For series [12], the system named is HTB126. Put plainly: Antiproliferative activity against human HTB126 cells assessed as […] at 10 uM after 96 hrs by luciferase assay. It is filed as functional, cell-based. Summed up: as §5
Series [13] is described as follows: as §2. Format: functional. Particulars: HTB126, 48 h. In short, it runs like this: as §3
Series [14] is described as follows: Antiproliferative activity against human HTB125 cells at 10 uM after 48 hrs by luciferase assay relative to control. Format: cell-based. Particulars: htb125, 48 h. In short, it runs like this: as §4

For `CCCCC/C=C\C/C=C\C/C=C\CCCCCCC(=O)NCCO`, the values for the Activity (with RAW264.7; in series [1]) were 70% and 54%, respectively.
For the compound `CCCCC/C=C\C/C=C\C/C=C\CCCCCCC(=O)NCCc1ccc(O)c(O)c1`, in the series on HeLa, the result was Active. Further, the Activity in the series with RAW264.7 came to 5.72%; in series [1] it was 25.5%.
Turning to `CCCCC/C=C\C/C=C\C/C=C\C/C=C\CCCC(=O)N[C@@H](C)C(=O)O`, the results for the Activity in the series with RBL-2H3 [2], in the series on RBL-2H3 [3] and in the series on RBL-2H3 [4] were 120%, 50% and 160%, respectively.
Turning to `CCCCC/C=C\C/C=C\C/C=C\C/C=C\CCCCCC(=O)NCCO`, the values for the Activity (in the series with RAW264.7; in series [1]) were 65% and 24%, respectively.
Consider `CCCCCCCCCCCCCCCC(=O)N[C@@H](C)C(=O)O`, for which the Activity in the series with RBL-2H3 [2] came out at 110%; in the series on RBL-2H3 [3], 10%; in the series with RBL-2H3 [4] it was 90%.
As for `CCCCC/C=C\C/C=C\C/C=C\CCCCC(=O)NCCO`, the Activity in the series with RAW264.7 was 87%; in [1] it was 54%.
For the compound `CCCCC/C=C\C/C=C\C/C=C\CCCCC(=O)NCCc1ccc(O)c(O)c1`, the outcome in the series on HeLa was Active. The Activity stood at 6.1% in the series with RAW264.7 and 38.3% in [1].
On to `CCCCC/C=C\C/C=C\C/C=C\CCCCC(N)=O`, for which the figures for the Activity (with RAW264.7; in series [1]) were 94% and 33%, respectively.
On to `CCCCC/C=C\C/C=C\C/C=C\CCCCCCC(N)=O`, for which the values for the Activity (with RAW264.7; in series [1]) were 82% and 58%, respectively.
Take `CCCCC/C=C\C/C=C\C/C=C\C/C=C\CCCCCC(=O)NCCc1ccc(O)c(O)c1`: in the series on HeLa, the result was Active. The Activity in the series with RAW264.7 came to 4.32%; in series [1], 25.7%.
For `CCCCCCCCCCCCCCCC(=O)N[C@@H](Cc1ccc(O)cc1)C(=O)O`, the result with HTB126 [5], with HTB126 [7], with HTB126 [8] and with HTB126 [10] was Active. The result in the series on HTB126 [6] and in the series with HTB126 [9] was inactive. Moreover, the Activity entry in series [11] was “Non-toxic”.
Consider `CCCCC/C=C\C/C=C\C/C=C\C/C=C\CCCCCC(N)=O`, for which the values for the Activity (in the series on RAW264.7; in [1]) were 91% and 61%, respectively.
For `CCCCCCC(C)(C)c1cc(O)c2c(c1)OC(C)(C)[C@@H]1CC=C(C(=O)O)C[C@@H]21`, the outcome in the series on HeLa, in the series with HTB126 [7], in the series on HTB126 [8], in the series on HTB126 [12] and in the series on HTB126 [10] was Active.
For `CCCCC/C=C\C/C=C\C/C=C\C/C=C\CCCC(=O)NCCO` [ANANDAMIDE], the Activity in the series with RAW264.7 was determined as 110%; in series [1] it was 74%.
Taken in the same sequence, the figures for `CCCCC/C=C\C/C=C\C/C=C\C/C=C\CCCC(N)=O` [ARACHIDONAMIDE] were 91% and 58%.
Consider `CCCCC/C=C\C/C=C\C/C=C\C/C=C\CCCC(=O)NCCc1ccc(O)c(O)c1` [ARACHIDONOYL DOPAMINE], for which the Activity in the series with RAW264.7 was 2.33%; in the series on RBL-2H3 [2], 110%; with RBL-2H3 [3], 14%; in series [1] it was 22.1%; with RBL-2H3 [4], 70%.
As to `CCCCC/C=C\C/C=C\C/C=C\C/C=C\CCCC(=O)NCCCC(=O)O` [ARACHIDONOYL GABA], the Activity in the series with RBL-2H3 [2] amounted to 100%; in the series with RBL-2H3 [3], 15%; with RBL-2H3 [4], 120%.
Taken in the same sequence, the figures for `CCCCC/C=C\C/C=C\C/C=C\C/C=C\CCCC(=O)NCC(=O)O` [ARACHIDONOYL GLYCINE] were 130%, 21% and 130%.
In the case of `COc1ccc2c(c1)c(CC(=O)O)c(C)n2C(=O)c1ccc(Cl)cc1` [INDOMETHACIN], the Activity was determined as 177% in the series with RAW264.7 and 144% in [1].
For the compound `CC/C=C\C/C=C\C/C=C\CCCCCCCC(N)=O` [LINOLENAMIDE], the figures for the Activity (with RAW264.7; in series [1]) were 126% and 85%, respectively.
Taken in the same sequence, the figures for `CCCCC/C=C\C/C=C\CCCCCCCC(=O)NCCO` [LINOLEOYLETHANOLAMIDE] were 100% and 63%.
Turning to `CCCCCCCC/C=C\CCCCCCCC(N)=O` [OLEAMIDE], the Activity is on record as 134% with RAW264.7 and 94% in series [1].
Consider `CCCCCCCC/C=C\CCCCCCCC(=O)NCCc1ccc(O)c(O)c1` [OLEOYL DOPAMINE], for which the result in the series with HeLa was Active. The Activity in the series on RAW264.7 came out at 7.02%; in series [1], 24%.
With `CCCCCCCC/C=C\CCCCCCCC(=O)NCCO` [OLEOYLETHANOLAMIDE], the Activity in the series on RAW264.7 was 117%; in series [1] it was 140%.
For `CCCCCCCCCCCCCCCC(=O)NCCO` [PALMIDROL], the values for the Activity (with RAW264.7; in [1]) were 66% and 130%, respectively.
Turning to `CCCCCCCCCCCCCCCC(N)=O` [PALMITAMIDE], the Activity in the series on RAW264.7 is on record as 100%; in series [1], 118%.
As usually defined, the inhibition is the relative decrease from the control value, in per cent. With `CCCCCCCCCCCCCCCC(=O)NCCc1ccc(O)c(O)c1` [PALMITOYL DOPAMINE], the inhibition at 10 µM in series [13] was 80%. Further, the Activity entry in series [14] is “Not Active”; with RAW264.7, 11.1%; with RBL-2H3 [2], 130%; with RBL-2H3 [3], 15%; in [1], 41.6%; in the series on RBL-2H3 [4], 50%.
Consider `CCCCCCCCCCCCCCCC(=O)NCCCC(=O)O` [PALMITOYL GABA], for which the Activity with RBL-2H3 [2] is 120%; in the series with RBL-2H3 [3], 100%; with RBL-2H3 [4] it was 100%.
On to `CCCCCCCCCCCCCCCC(=O)NCC(=O)O` [PALMITOYL GLYCINE], for which the outcome in the series on HeLa was Active. Further, the figures for the Activity with RBL-2H3 [2], in the series on RBL-2H3 [3] and in the series on RBL-2H3 [4] were 130%, 110% and 110%, respectively.
